Source: PubChem (The Scripps Research Institute Molecular Screening Center)
Most compounds without a hit are left out; they make up all but 1.1% or so of the library.
LYPLA1 counter = counter-screen for PME1 inhibitors: inhibitors of human LYPLA1. O75608. recombinant LYPLA1, FP-Rh probe fluorescence polarization. inhibition, % at 5.9 µM. hit rate 0.16% among 320,000. AID 2174;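 active means inhibition above the mean of all tested compounds plus 3 SD, set per campaign, cut at about 14% in these data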;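 further: inhibitors block serine hydrolase probe labeling of LYPLA1 so polarization falls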
LYPLA2 counter = counter-screen for PME1 inhibitors: inhibitors of human LYPLA2; AID 2177; recombinant LYPLA2, FP-Rh probe fluorescence polarization; O95372; hit rate 0.38% among 320,000; inhibition, % at 5.9 µM;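 active means inhibition above the screen-wide mean plus 3 SD, limit set per campaign, cut at about 26% in these data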
PREPL inh = human PREPL enzyme inhibition; hit rate 0.68% among 320,000; inhibition, % at 5.96 µM; Q4J6C6; recombinant PREPL, fluorescence polarization activity-based probe
Target sequence (Q4J6C6 whole entry, looked up): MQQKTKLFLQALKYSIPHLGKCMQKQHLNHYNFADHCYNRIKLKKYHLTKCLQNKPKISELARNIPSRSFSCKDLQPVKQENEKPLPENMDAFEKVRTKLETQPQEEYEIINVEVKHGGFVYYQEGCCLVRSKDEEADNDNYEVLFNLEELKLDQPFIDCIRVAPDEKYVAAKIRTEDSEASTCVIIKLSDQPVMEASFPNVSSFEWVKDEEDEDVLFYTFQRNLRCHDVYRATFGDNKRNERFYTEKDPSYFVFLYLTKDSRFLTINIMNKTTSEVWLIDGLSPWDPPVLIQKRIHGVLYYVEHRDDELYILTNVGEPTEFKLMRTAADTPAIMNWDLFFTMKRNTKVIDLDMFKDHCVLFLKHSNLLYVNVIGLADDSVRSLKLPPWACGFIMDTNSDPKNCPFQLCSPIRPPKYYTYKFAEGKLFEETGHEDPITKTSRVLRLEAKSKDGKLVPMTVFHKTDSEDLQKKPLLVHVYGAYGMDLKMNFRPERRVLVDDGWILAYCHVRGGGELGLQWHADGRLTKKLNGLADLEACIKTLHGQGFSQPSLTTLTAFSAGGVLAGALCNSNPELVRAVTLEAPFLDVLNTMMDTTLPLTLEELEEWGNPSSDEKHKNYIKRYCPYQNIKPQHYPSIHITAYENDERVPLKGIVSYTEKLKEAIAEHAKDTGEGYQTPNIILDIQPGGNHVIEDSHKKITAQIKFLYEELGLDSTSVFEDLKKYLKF
procasp3 activ = procaspase-3 (human) activation. P42574. recombinant procaspase-3 D3A, Ac-DEVD-pNA absorbance 405 nm. activation, % at 8.5 µM. hit rate 0.11% among 330,000. AID 463141;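 active means activation above the mean of all tested compounds plus 3 SD, cut at about 21% in these data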
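Evaluation: percent activation relative to control range; Material: Procaspase-3 D3A mutant, all three cleavage aspartates alanine; Compound: single dose, 8.5 µM nominal compound, 0.8% DMSO; Replication: one well per compound; Signal: absorbance at 405 nm, 0 and 120 min; Schedule: 1 h preincubation plus 2 h reaction at 25 °C.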
procasp7 counter = counter-screen for procaspase-3 activators: activators of human procaspase-7; P55210; AID 463210; hit rate 0.093% among 330,000; activation, % at 8.5 µM; recombinant procaspase-7, Ac-DEVD-pNA absorbance 405 nm; D23A/D198A/D206A triple mutant, cannot self-cleave; scale: DMSO 0, 5 µM enzyme 100;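 active means percent activation above the screen-wide mean plus 3 SD, cut at about 25% in these data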
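Detection: p-Nitroaniline absorbance at 405 nm, read at 0 and 120 min; system: Uncleavable procaspase-7 mutant enzyme; evaluation: % activation from two-timepoint absorbance difference, scaled to controls; times: 1 h enzyme–compound preincubation and 2 h substrate reaction, both 25 °C; buffer or medium: Zinc-free HEPES pH 7.4 with 300 mM NaCl, 0.01% Triton X-100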
PREPL inh cf = confirmation of human PREPL enzyme inhibitors; shares compounds with PREPL inh; recombinant PREPL, fluorescence polarization activity probe; inhibition, % at 5.96 µM; hit rate 67% among 2,000
Numbers stand for hits; . = inactive; / = no result given. Unless noted, no stated cut-off is given here; in the data, active means inhibition above about 43%; inactive means the rest.

SMILES	LYPLA1 counter	LYPLA2 counter	PREPL inh	procasp3 activ	procasp7 counter	PREPL inh cf
Cc1ccc(NC(=O)CN2C(=O)S/C(=C\c3cc(C)n(C)c3C)C2=O)cc1	.	.	.	.	.	/
COc1ccc(C(=O)Nc2ccnn2C2CCN(C(=O)c3cc(C)on3)CC2)cc1	.	.	.	.	.	/
COCc1c(C(=O)OCc2nnc(-c3ccc([N+](=O)[O-])cc3)o2)oc2ccccc12	/	/	43.3	.	.	.
CC1(OC(=O)C2CCCC2)C(=O)C=C2C=C(c3ccsc3)N(CC3CC3)C=C2C1=O (stereo not drawn)	.	.	43.3	.	.	.
c1ccc2c(NCCc3c[nH]c4ccccc34)c3ccccc3nc2c1	.	.	49.9	.	.	57.2
COc1ccc(C2NC(=O)N(CCCC(=O)O)C(C)=C2C(=O)OCc2ccccc2)cc1 (stereo not drawn)	.	.	.	.	.	/
Oc1ccc(N2CCN(c3ccnc4cc(Cl)ccc34)CC2)cc1	.	.	.	.	.	/
N#C/C(=C(\O)c1cc(Cl)sc1Cl)c1nc2ccccc2[nH]1	.	.	.	.	.	/
CCC(C)(C)C1CCC2(CC1)NC(=O)N(CC(=O)N1CCN(C(=O)c3ccco3)CC1)C2=O (stereo not drawn)	.	.	.	.	.	/
CC1(OC(=O)C2CCCC2)C(=O)C=C2C=C(c3ccsc3)N(C3CCCCC3)C=C2C1=O (stereo not drawn)	.	.	.	.	.	/
C#CCOCCOCCOCCNc1nc(N2CCN(C(=O)[C@H](CCCN=C(N)N)n3cc(C(N)[C@H](C)CC)nn3)CC2)nc(N2CCN(C(=O)[C@H](CCCN=C(N)N)n3cc(C(N)[C@@H](C)CC)nn3)CC2)n1 (stereo partly drawn)	/	/	44.1	.	.	.
COc1ccc(CS(=O)(=O)c2nc(C)cc(C)c2S(C)(=O)=O)cc1	.	.	.	.	.	/
CN(C)c1ccc(C(CNC(=O)c2ccccc2Br)c2c[nH]c3ccccc23)cc1 (stereo not drawn)	.	.	56	.	.	.
O=C(Nc1ccccc1C(=O)NCCCN1CCOCC1)c1cccc([N+](=O)[O-])c1	.	.	.	.	.	/
CCc1ccc(N2CC(C(=O)Nc3cccc(C(=O)NC4CC4)c3)CC2=O)cc1 (stereo not drawn)	.	.	.	.	.	/
Cc1ccc(-n2[nH]c(C)c(C=Nc3ccc4[nH]c(=O)[nH]c4c3)c2=O)cc1C	.	.	57.3	.	.	.
C#CCOCCOCCOCCNc1nc(N2CCN(C(=O)[C@H]([C@@H](C)CC)n3cc([C@@H](N)CO)nn3)CC2)nc(N2CCN(C(=O)[C@H](Cc3cc4ccccc4[nH]3)n3cc([C@@H](N)C(C)CC)nn3)CC2)n1 (stereo partly drawn)	.	.	48.3	.	.	49.2
C#CCOCCOCCOCCNc1nc(N2CCN(C(=O)[C@H](Cc3ccc(O)cc3)n3cc([C@@H](N)C(C)CC)nn3)CC2)nc(N2CCN(C(=O)[C@H](Cc3cc4ccccc4[nH]3)n3cc([C@@H](N)C(C)CC)nn3)CC2)n1 (stereo partly drawn)	.	.	46.5	.	.	.
COc1ccc(/C=C2\N=C(c3ccc(C)cc3)OC2=O)cc1	.	.	.	.	.	/
COc1cc(NC(=O)CN2C(=O)NC(C)(c3ccc4ccccc4c3)C2=O)c(C)cc1[N+](=O)[O-] (stereo not drawn)	.	.	58	.	.	.
CC(C)=C1SC(N2CCN(c3ccc(Cl)cc3)CC2)=NC1=O	.	.	50	.	.	48
COc1cc(/C=N/N=C(N)N)ccc1OCc1ccccc1Cl	.	.	49.4	.	.	48.4
COc1ccc(S(=O)(=O)NNC(=O)C23CC4CC(CC(C4)C2)C3)cc1[N+](=O)[O-]	.	.	.	.	.	/
CN(CC(=O)Nc1ccccc1C(=O)NC1CC1)Cc1ccc(N(C)C)cc1	.	.	.	.	.	/
Cc1c(N=Cc2ccco2)c(=O)n(-c2ccccc2)n1C	.	.	.	.	.	/
SMILES	LYPLA1 counter	LYPLA2 counter	PREPL inh	procasp3 activ	procasp7 counter	PREPL inh cf
CCOC(=O)c1c(C)n(CC(O)c2ccccc2)c2ccc(O)cc12 (stereo not drawn)	.	.	171	.	.	.
O=C(NCCCN1CCN(Cc2ccccc2)CC1)C1CCN(c2nnc(-n3cccc3)s2)CC1	.	.	43.6	.	.	.
Cc1ccc(/C(N)=N/OC(=O)CN(C)S(=O)(=O)c2ccc(C)cc2)cc1	.	.	.	.	.	/
COc1ccc(N2CCN(c3ccc4nnc(CCC(=O)Nc5ccc(C)cc5)n4n3)CC2)cc1	.	.	59	.	.	60
Cc1c(CCOC(=O)c2cc([N+](=O)[O-])cc([N+](=O)[O-])c2)sc[n+]1CC(=O)c1ccc(Br)cc1	.	.	53.6	.	.	70.5
Cc1cc(C)cc(N(CCC#N)C(=O)COC(=O)CCc2c[nH]c3ccccc23)c1	.	.	46	.	.	.
c1ccc(CCNc2nc(-c3ccccn3)nc3ccccc23)cc1	.	.	73	.	.	77
CC(C)=C1SC(N2CCN(c3ccc(C)cc3)CC2)=NC1=O	.	.	50	.	.	45
CCCN1CCN(CCCNC(=O)Cn2nc(C)n3c(cc4cc(OC)ccc43)c2=O)CC1	.	.	.	.	.	/
COc1ccc(-n2c(COc3ccc(Cl)cc3)nnc2SCc2ccc(C#N)cc2)cc1	.	.	.	.	.	/
CCN1/C(=C/C=C/C=C/c2sc3ccccc3[n+]2CC)Sc2ccccc21	.	.	.	.	.	/
COc1cccc(C2CC(c3ccc(C)cc3)Nc3nc(N)nn32)c1 (stereo not drawn)	.	.	49	.	.	51
COc1ccc(N=Cc2nc(-c3ccco3)oc2O)cc1	.	.	.	.	.	/
O=C(C1=C[C@H](c2ccc(Br)cc2)C[C@H](OCc2ccc(CO)cc2)O1)N1CCOCC1	.	.	43	.	.	.
CC(C)COC(=O)N1C[C@H](O)C[C@H]1C(=O)Nc1ccc(Cl)cc1	.	.	.	.	.	/
Cn1c2ccccc2c2nnc(SCC(=O)NC3CCCC3)nc21	.	.	.	.	.	/
C#CCOCCOCCOCCNc1nc(N2CCN(C(=O)[C@H]([C@@H](C)CC)n3cc([C@@H](N)Cc4ccc(O)cc4)nn3)CC2)nc(N2CCN(C(=O)[C@H](Cc3cc4ccccc4[nH]3)n3cc([C@@H](N)C(C)CC)nn3)CC2)n1 (stereo partly drawn)	.	.	53.4	.	.	48.1
COc1cccc(-n2c(SCC(=O)N3CCCCC3)nc3c([nH]c4ccccc43)c2=O)c1	.	.	.	.	.	/
Oc1c(Br)cccc1/C=N/c1ncn[nH]1	.	.	.	.	.	/
C#CCOCCOCCOCCNc1nc(N2CCN(C(=O)[C@H](Cc3ccc(O)cc3)n3cc([C@@H](N)C(C)CC)nn3)CC2)nc(N2CCN(C(=O)[C@H](Cc3cc4ccccc4[nH]3)n3cc([C@@H](N)CC(C)C)nn3)CC2)n1 (stereo partly drawn)	.	.	55.8	.	.	47.8
Clc1cccc(-c2ccc(C3Nc4cccc5cccc(c45)N3)o2)c1	/	/	49.0	.	.	60.9
